In ChEMBL document CHEMBL4145617, “Chloramphenicol Derivatives with Antibacterial Activity Identified by Functional Metagenomics” (2018):
In brackets after ≈: the same amount, converted by molar mass. Activity calls are given as the source filed them. No cut-off for these calls is given here.

Tests used:
[1] = tested on: Mycobacterium intracellulare; experiment: Antimycobacterial activity against Mycobacterium intracellulare ATCC 23068 after 70 to 74 hrs by Alamar blue based CLSI method; assay type: functional
Staphylococcus aureus [2] = experiment: Antimicrobial activity against methicillin-resistant Staphylococcus aureus ATCC 1708 at 200 ug/ml by Alamar blue based CLSI method; assay type: functional, organism-based
In short: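 S. aureus ATCC 1708 tested by a modified CLSI method. Samples were dissolved in DMSO and serially diluted in 20% DMSO/saline, and final test concentrations were 1/100th of the DMSO stock. MIC was taken as the lowest concentration with no detectable growth.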

Escherichia coli = experiment: Antimicrobial activity against Escherichia coli ATCC 2452 at 200 ug/ml by Alamar blue based CLSI method; assay type: functional, organism-based
Pseudomonas aeruginosa = experiment: Antimicrobial activity against Pseudomonas aeruginosa ATCC 2108 at 200 ug/ml by Alamar blue based CLSI method; assay type: functional, organism-based
Staphylococcus aureus [3] = experiment: Growth inhibition of Staphylococcus aureus EAMC30 at 62.5 ug/ml by Alamar blue based CLSI method relative to control; assay type: functional; details: read-out: GI
[4] = tested on: Mycobacterium tuberculosis; experiment: Antimycobacterial activity against Mycobacterium tuberculosis ATCC 25177 after 5 days by Alamar blue based CLSI method; assay type: functional; details: H37Ra, 120 h

SMILES | MIC [1] | Activity (Staphylococcus aureus [2]) | Activity (Escherichia coli) | Activity (Pseudomonas aeruginosa) | inhibition of growth at 62.5 µg/mL (Staphylococcus aureus [3]) | MIC [4]
CC(=O)O[C@H](c1ccc([N+](=O)[O-])cc1)[C@@H](CO)NC(=O)C(Cl)Cl | 25 µg/mL (≈ 68.5 µM) | – | – | – | – | –
CC(=O)OC[C@@H](NC(=O)C(Cl)Cl)[C@H](O)c1ccc([N+](=O)[O-])cc1 | 25 µg/mL (≈ 68.5 µM) | inactive | inactive | inactive | 15% | –
O=C(/C=C/c1ccccc1)O[C@H](c1ccc([N+](=O)[O-])cc1)[C@@H](CO)NC(=O)C(Cl)Cl | – | – | – | – | 35% | –
CCCC(=O)OC[C@@H](NC(=O)C(Cl)Cl)[C@H](O)c1ccc([N+](=O)[O-])cc1 | – | inactive | inactive | inactive | 36% | –
CCCC(=O)O[C@H](c1ccc([N+](=O)[O-])cc1)[C@@H](COC(=O)CC)NC(=O)C(Cl)Cl | – | inactive | inactive | inactive | – | –
CCC(=O)OC[C@@H](NC(=O)C(Cl)Cl)[C@H](O)c1ccc([N+](=O)[O-])cc1 | – | inactive | inactive | inactive | 72% | –
CCCC(=O)OC[C@@H](NC(=O)C(Cl)Cl)[C@H](OC(=O)CC)c1ccc([N+](=O)[O-])cc1 | – | inactive | inactive | inactive | – | –
O=C(N[C@H](CO)[C@H](O)c1ccc([N+](=O)[O-])cc1)C(Cl)Cl [CHLORAMPHENICOL] | 25 µg/mL (≈ 77.4 µM) | – | – | – | – | > 100 µg/mL
CC(=O)OC[C@@H](NC(=O)C(Cl)Cl)[C@H](OC(C)=O)c1ccc([N+](=O)[O-])cc1 | – | inactive | inactive | inactive | – | –
O=C(O[C@H](c1ccc([N+](=O)[O-])cc1)[C@@H](CO)NC(=O)C(Cl)Cl)c1ccc([N+](=O)[O-])cc1 | 12.5 µg/mL (≈ 26.5 µM) | – | – | – | 59% | 50 µg/mL (≈ 106 µM)
CCCC(=O)OC[C@@H](NC(=O)C(Cl)Cl)[C@H](OC(=O)CCC)c1ccc([N+](=O)[O-])cc1 | – | inactive | inactive | inactive | 11% | –
CCC(=O)OC[C@@H](NC(=O)C(Cl)Cl)[C@H](OC(=O)CC)c1ccc([N+](=O)[O-])cc1 | – | inactive | inactive | inactive | 40% | –
CCC(=O)OC[C@@H](NC(=O)C(Cl)Cl)[C@H](OC(C)=O)c1ccc([N+](=O)[O-])cc1 | – | inactive | inactive | inactive | – | –
